From paper PMC4168015 (Journal of biomolecular screening, 2013)
“Also recorded” adds a separate entry of the source. Where two headings read alike, the source gives them in different places.

What was measured:
K562 leukemia cell lines = details: read-out: GI50 against K562 leukemia cell lines; cited from earlier work
Skp2-Cks1 interaction = Skp2-Cks1 interaction (Homo sapiens, UniProt P61024+Q13309); assay: AlphaScreen assay for Skp2-Cks1 interaction; type: binding
[1] = target: SCF^Skp2 (E3) ubiquitination of p27 (Homo sapiens, UniProt Q13309); assay: In vitro p27 ubiquitination assay; type: biochemical
Method in brief: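 Mouse p27 translated in rabbit reticulocyte lysate with [35S]-methionine and phosphorylated by recombinant CDK2–cyclin E. It was then mixed with 100 nM E1, 200 nM His-Cdc34, 100 nM SCFSkp2, 50 nM Cks1, 10 μM ubiquitin, 10 μM methylated ubiquitin, ATP regeneration system, 1 μM ubiquitin aldehyde and 1 μM MG132. Run 30 min, 30 °C; products read by SDS-PAGE/phosphorimager. Test compound 40 μM.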

[2] = test system: mink lung epithelial cell line stably expressing GFP-p27; assay: GFP-p27 stabilization in mink lung epithelial cell line; type: cell-based; details: for endogenous p27 level: mink lung epithelial cell line; for stabilization of GFP-p27: mink lung epithelial cell line stably expressing GFP-p27
p210^bcr-abl = details: read-out: IC50 against p210^bcr-abl in vitro; cited from earlier work
Cks1 (Homo sapiens) [3] = target: Cks1 (Homo sapiens) (UniProt P61024); assay: ITC; details: cited from earlier work
Cks1 (Homo sapiens) [4] = target: Cks1 (Homo sapiens) (UniProt P61024); details: cited from earlier work
[5] = read-out: Inhibition of Skp2-Cks1 IC50, AlphaScreen, GST-Skp2/Skp1 20 nM, Cks1 200 nM
[6] = read-out: p27 Ub IC50, in vitro p27 ubiquitination

Sequence of Cks1 (Homo sapiens) (P61024 2-79): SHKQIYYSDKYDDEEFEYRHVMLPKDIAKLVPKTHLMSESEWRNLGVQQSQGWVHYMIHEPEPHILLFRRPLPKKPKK
Sequence of Skp2 (Q13309 whole entry): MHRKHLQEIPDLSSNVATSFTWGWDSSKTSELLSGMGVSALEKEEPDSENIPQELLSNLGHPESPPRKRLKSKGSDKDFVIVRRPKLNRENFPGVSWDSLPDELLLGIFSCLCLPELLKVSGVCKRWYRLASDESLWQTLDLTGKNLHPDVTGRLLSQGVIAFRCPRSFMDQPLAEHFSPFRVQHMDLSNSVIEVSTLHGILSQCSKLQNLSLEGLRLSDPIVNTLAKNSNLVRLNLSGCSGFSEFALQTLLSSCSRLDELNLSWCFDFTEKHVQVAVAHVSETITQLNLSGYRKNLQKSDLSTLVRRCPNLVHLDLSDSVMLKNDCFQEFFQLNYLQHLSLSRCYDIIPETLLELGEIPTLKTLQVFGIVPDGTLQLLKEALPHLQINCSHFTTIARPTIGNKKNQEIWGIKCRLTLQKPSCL

| Compound | effect on Skp2-Cks1 interaction (in words) (Skp2-Cks1 interaction; AlphaScreen) | IC50 (Skp2-Cks1 interaction; [5]) | IC50 [1, 6] | effect on p27 ubiquitination in vitro (in words) [1] | also measured |
| --- | --- | --- | --- | --- | --- |
| O=C(OCC12CC3CC(CC(C3)C1)C2)c1ccc(NCc2cc(O)ccc2O)cc1 [Compound 857] | blocked the Skp2-Cks1 interaction at low μM concentrations | 36 ± 6.2 µM | ~30 µM |  | GI50 (K562 leukemia cell lines): 12.8 µM; effect on p27 ubiquitination in vitro (in words) ([1]; listed as NSC689857): impeded p27 polyubiquitination in a dose-dependent manner; also recorded: inhibited p27 ubiquitination in vitro; endogenous p27 level [2]: increases only marginally; stabilization of GFP-p27 [2]: dose-dependent stabilization; IC50 (p210^bcr-abl): 12.6 µM |
| O=C1C=CC(=O)C=C1 [BQ, 1,4-benzoquinone, reference compound] | no effect |  |  | no effect | IC50 (Skp2-Cks1 interaction): 626 ± 65.7 µM; IC50 [1]: > 300 µM |
| COC(=O)c1ccc(CCc2cc(O)ccc2O)cc1 [NSC681152] | blocked the Skp2-Cks1 interaction at low μM concentrations | 75.6 ± 6.8 µM | ~80 µM | impeded p27 polyubiquitination in a dose-dependent manner; also recorded: inhibited p27 ubiquitination in vitro | GI50 (K562 leukemia cell lines): 18.5 µM; endogenous p27 level [2]: increases only marginally; stabilization of GFP-p27 [2]: dose-dependent stabilization; IC50 (p210^bcr-abl): 2.64 µM |
| Skp2 (from UniProt Q13309) |  |  |  |  | Kd (Cks1 (Homo sapiens) [3]): 0.014 µM; Kd (Cks1 (Homo sapiens) [4]): 0.14 µM |
| Cc1cc(O)ccc1O [MHQ, methylhydroquinone, reference compound] | no effect |  |  | no effect | IC50 (Skp2-Cks1 interaction): 434 ± 39.5 µM; IC50 [1]: > 300 µM |
| CCCCC(=O)c1ccc(OC)c(C)c1 [Compound Q857] | blocked the Skp2-Cks1 interaction at low μM concentrations | 71 ± 4.4 µM | ~15 µM | inhibited p27 ubiquitination in vitro |  |
| CCCCC(=O)c1ccc(OC)c(C)c1 [Compound E857] |  | 8310 ± 1460 µM | > 300 µM |  |  |
| CCCCC(=O)c1ccc(OC)c(C)c1 [Compound A857] |  | 1090 ± 189 µM | > 300 µM |  |  |
